Published values pooled from the literature.
Protocols differ between the studies behind these lines.
Target: Tyrosine-protein kinase Mer (MERTK, Homo sapiens, UniProt Q12866)
Sequence (Q12866 21-999, as in one of the studies): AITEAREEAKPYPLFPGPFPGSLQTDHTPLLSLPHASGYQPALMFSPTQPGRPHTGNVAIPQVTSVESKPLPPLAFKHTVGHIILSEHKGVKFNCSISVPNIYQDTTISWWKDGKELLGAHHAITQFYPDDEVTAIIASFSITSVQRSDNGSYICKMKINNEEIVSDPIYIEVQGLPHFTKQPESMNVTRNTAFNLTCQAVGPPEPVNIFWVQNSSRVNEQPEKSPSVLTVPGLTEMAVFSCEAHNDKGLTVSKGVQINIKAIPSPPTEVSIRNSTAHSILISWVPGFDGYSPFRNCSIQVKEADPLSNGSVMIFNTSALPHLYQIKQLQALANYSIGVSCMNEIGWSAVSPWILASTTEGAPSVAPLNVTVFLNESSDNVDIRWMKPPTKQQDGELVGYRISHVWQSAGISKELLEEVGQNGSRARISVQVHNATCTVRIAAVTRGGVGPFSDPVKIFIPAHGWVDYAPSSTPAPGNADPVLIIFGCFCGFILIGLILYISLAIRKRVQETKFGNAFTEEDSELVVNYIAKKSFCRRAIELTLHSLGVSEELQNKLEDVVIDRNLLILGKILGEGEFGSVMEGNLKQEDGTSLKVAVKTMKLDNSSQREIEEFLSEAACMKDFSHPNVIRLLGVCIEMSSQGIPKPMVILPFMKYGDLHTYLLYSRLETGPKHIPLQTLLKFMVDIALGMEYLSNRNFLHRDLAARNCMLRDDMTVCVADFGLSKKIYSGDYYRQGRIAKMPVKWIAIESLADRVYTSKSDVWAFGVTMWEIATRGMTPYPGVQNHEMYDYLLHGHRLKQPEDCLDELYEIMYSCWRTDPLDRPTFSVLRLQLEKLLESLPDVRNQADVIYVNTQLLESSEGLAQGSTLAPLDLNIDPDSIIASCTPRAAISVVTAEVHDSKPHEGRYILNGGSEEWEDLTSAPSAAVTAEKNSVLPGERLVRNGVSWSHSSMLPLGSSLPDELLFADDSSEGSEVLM

SMILES	test	setting	endpoint	result
CCCOc1ccc(OC)c(F)c1C(=O)c1ccc(C(=O)N[C@@H]2CNC[C@H]2NC(=O)c2ccc3[nH]ncc3c2)cc1	enzyme activity, inhibitor	10 µM	remaining activity	36%
CCN(CC)c1ccc(C2=NNC(=O)CC2C)cc1[N+](=O)[O-] (stereo not drawn)	enzyme activity, inhibitor	10 µM	remaining activity	97%
Cc1c[nH]c2nccc(Oc3c(F)cc(Nc4cc(Cl)nc(N)n4)cc3F)c12	cell-free assay, competition with immobilised ligand	0.1 µM	remaining binding	100%
Cc1cc(NC(=O)c2cccc3cc(-c4cccc5[nH]nc(N)c45)ccc23)ccc1F	enzyme activity, inhibitor	0.1 µM	activity vs control	96%
CCN(CC)CCNC(=O)c1c(C)[nH]c(/C=C2\C(=O)Nc3ccc(F)cc32)c1C	enzyme activity, inhibitor	0.3 µM	inhibition	94%
Cn1c2c(Cl)c(Cl)ccc2c2cc(N)[nH]c(=O)c21	thermal stability, DSF	10 µM	ΔTm	0.1 °C
O=c1cc(-c2cccc3c2Sc2ccccc2S3)oc(N2CCOCC2)c1	enzyme activity, inhibitor	0.5 µM	remaining activity	97%
O=C(Nc1cnn(-c2csc(C(=O)NC3COC3)c2)c1)Nc1c(F)cccc1Cl	enzyme activity, inhibitor	5 µM	remaining activity	77.1%
COc1cc(Cl)c(C(=O)N[C@@H](CN[C@H]2CC[C@@H](N)CC2)Cc2ccc(C#N)cc2)cc1-c1ccc(CN[C@H](C)c2ccc(C)cc2)o1	enzyme activity, inhibitor	1 µM	remaining activity	99%
CCCCN(CCCC)C(=O)CN1C[C@@H](c2cc(OC)c3c(c2)OCO3)[C@H](C(=O)O)[C@H]1CC(C)(C)CCC	cell-free assay, competition with immobilised ligand	1 µM	remaining binding	100%
Cn1c2c(c3ccc(Cl)c(Cl)c31)C(C#N)C1(CCCC1)NC2=O (stereo not drawn)	thermal stability, DSF	10 µM	ΔTm	-0.5 °C
Cc1ccc(Nc2nccc(N(C)c3ccc4c(C)n(C)nc4c3)n2)cc1S(N)(=O)=O	enzyme activity, inhibitor	0.3 µM	inhibition	32%
Cc1ccc(C(=O)NCc2ccsc2)cc1C#Cc1cn(C(C)C)c2ncnc(N)c12	enzyme activity, inhibitor	1 µM	activity vs control	71%
CNC(=O)Nc1ccc2c(c1)[C@@]1(CC2)OC(=O)N(CC(=O)N(Cc2ccc(F)cc2)[C@@H](C)C(F)(F)F)C1=O	cell-free assay, competition with immobilised ligand	1 µM	remaining binding	100%
COc1cc2ncnc(Nc3ccc(Oc4ccccc4)cc3C)c2cc1OC	enzyme activity, inhibitor	1 µM	inhibition	87%
O=C(Nc1cnn(-c2csc(C(=O)NC3COC3)c2)c1)Nc1ccccc1Cl	enzyme activity, inhibitor	5 µM	remaining activity	92.7%
Cn1c2c(c3ccc(Cl)c(Cl)c31)C(C#N)C(C)(C)NC2=O (stereo not drawn)	thermal stability, DSF	10 µM	ΔTm	-0.9 °C
CO[C@H]1CC[C@H](CNc2ccc(S(=O)(=O)NC(=O)c3ccc(N4CCN(CC5=C(c6ccc(Cl)cc6)CC(C)(C)CC5)CC4)cc3Oc3cnc4[nH]ccc4c3)cc2[N+](=O)[O-])CC1	cell-free assay, competition with immobilised ligand	1 µM	remaining binding	85%
Cn1c2c(c3ccc(Cl)c(Cl)c31)C(C#N)C1(CCNCC1)NC2=O (racemic)	thermal stability, DSF	10 µM	ΔTm	0.5 °C
CNC(=O)c1cc2c(Oc3ccc(NC(=O)C4(C(=O)Nc5ccc(F)cc5)CC4)cc3)ccnc2cc1OC	enzyme activity, inhibitor, radiometric	1 µM	inhibition	99%
O=C(NS(=O)(=O)c1ccc(NCC2CCOCC2)c([N+](=O)[O-])c1)c1ccc(N2CCN(Cc3ccc(C(F)(F)F)cc3-c3ccc(Cl)cc3)CC2)cc1Oc1cnc2[nH]ccc2c1	cell-free assay, competition with immobilised ligand	1 µM	remaining binding	100%
CNC(=O)c1cc(Oc2ccc(NC(=O)Nc3ccc(Cl)c(C(F)(F)F)c3)cc2)ccn1	enzyme activity, inhibitor	0.3 µM	inhibition	26%
CN1CC(Oc2cnc(C#N)cc2-c2ccn3nc(NC(=O)C4CC4)cc3c2)C1	enzyme activity, inhibitor	1 µM	inhibition	0%
Cn1c2c(Cl)c(Cl)ccc2c2cn[nH]c(=O)c21	thermal stability, DSF	10 µM	ΔTm	-0.5 °C
COc1ccc2c(O[C@@H]3C[C@H]4C(=O)N[C@]5(C(=O)O)CC5/C=C\CCCCC[C@H](NC(=O)OC5CCCC5)C(=O)N4C3)cc(-c3csc(NC(=O)C(C)C)n3)nc2c1C (stereo partly drawn)	cell-free assay, competition with immobilised ligand	1 µM	remaining binding	70%
O=C1NC(=O)c2cc(Nc3ccc(F)cc3)c(Nc3ccc(F)cc3)cc21	cell-free assay	0.5 µM	remaining signal	97.4%
CN(C)C(=O)Cn1cc(-c2nc([C@@](C)(c3ccc(-c4cnc(N)nc4)cc3)C3CC3)no2)cn1	cell-free assay, competition with immobilised ligand	1 µM	remaining binding	100%
Cn1c2c(c3ccc(Cl)c(Cl)c31)C(C#N)C1(CCOCC1)NC2=O (stereo not drawn)	thermal stability, DSF	10 µM	ΔTm	-0.5 °C
CNCc1ccccc1-c1csc([C@@H](C)Nc2nc(C)nc3cc(OC)c(OC)cc23)c1	cell-free assay, competition with immobilised ligand	1 µM	remaining binding	61%
CC(C)(C)c1nc(-c2cccc(NS(=O)(=O)c3c(F)cccc3F)c2F)c(-c2ccnc(N)n2)s1	enzyme activity, inhibitor, radiometric	1 µM	remaining activity	115%
